Measured values published in ChEMBL document CHEMBL3525903 (Drug Metab Dispos, 2013).

Legend:
Format in all cases: ADME, cell-based
[1] = Maximal inhibition of human P-glycoprotein expressed in pig LLC-PK1 cells assessed as reduction of [3H]digoxin substrate transport at 100 uM by liquid scintillation counting; conditions: llc-pk1, 100 µM
In short: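 P-gp-expressing and parental LLC-PK1 monolayers were grown on transwell inserts for 6–7 days to confluence and switched to serum-free M199 1 h before assay. [3H]digoxin was given apical-to-basal or basal-to-apical, with inhibitor in both chambers, at 37 °C, solvent ≤0.5%. Receiver samples were scintillation-counted and Papp taken from the linear phase. Results are % of control BtoA transport, mean ± S.D., n≥3.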

[2] = target: T1, Organic anion transporter 3 (Homo sapiens, UniProt Q8TCC7); experiment: Inhibition of OAT3 (unknown origin) expressed in HEK293 cells assessed as reduction of [3H]E-sul substrate uptake by liquid scintillation counting
T1 sequence (Q8TCC7 whole entry): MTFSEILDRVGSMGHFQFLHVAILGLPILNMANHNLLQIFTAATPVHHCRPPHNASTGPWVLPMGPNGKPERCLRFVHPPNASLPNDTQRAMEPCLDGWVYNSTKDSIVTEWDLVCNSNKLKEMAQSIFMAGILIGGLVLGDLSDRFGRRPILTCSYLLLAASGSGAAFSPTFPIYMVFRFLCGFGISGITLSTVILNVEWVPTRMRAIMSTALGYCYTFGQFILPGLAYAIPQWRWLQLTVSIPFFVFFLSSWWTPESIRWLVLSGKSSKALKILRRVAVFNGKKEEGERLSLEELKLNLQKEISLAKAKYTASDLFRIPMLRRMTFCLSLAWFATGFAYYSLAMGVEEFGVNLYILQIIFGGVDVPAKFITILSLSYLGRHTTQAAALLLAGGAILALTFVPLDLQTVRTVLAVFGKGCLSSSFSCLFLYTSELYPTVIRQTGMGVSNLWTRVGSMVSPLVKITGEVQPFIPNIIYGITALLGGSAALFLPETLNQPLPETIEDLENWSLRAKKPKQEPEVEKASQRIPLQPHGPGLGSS

[3] = Permeability assessed as human P-glycoprotein-mediated transport across apical to basolateral side expressed in pig LLC-PK1 cells by measuring membrane permeability time by Transwell experiment/liquid scintillation counting

**Q.** With `CC#CCn1c(N2CCC[C@@H](N)C2)nc2c1c(=O)n(Cc1nc(C)c3ccccc3n1)c(=O)n2C` [LINAGLIPTIN] as the compound, how does the “inhibition (INH)” value [1] read?
**A.** Active

**Q.** And the IC50 [2]?
**A.** > 100 µM

**Q.** What about the Time [3] of the same compound?
**A.** 4.4 h
